Columns and labels:
Format in all cases: functional
Haemonchus contortus = test: Parasiticidal activity against Haemonchus contortus McMaster
Summary of the method: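 Larval development assay with Haemonchus contortus larvae. The endpoint was LD99, and the assay was performed by an external screening contractor.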

Ctenocephalides felis [1] = test: Parasiticidal activity against Ctenocephalides felis after 24 hrs; set-up: concentration or dose not given beside the values
Summary of the method: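 Single-dose in vitro cat flea assay: compound in acetone (0.5 mL) coated on the base of four 100 mL flasks at 1.26 µg/cm². Flasks held at 25 ± 1 °C and 75 ± 5% humidity for 24 h. Dead fleas counted per flask, and pooled data expressed as percent mortality.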

Ctenocephalides felis [2] = test: Parasiticidal activity against Ctenocephalides felis after 8 hrs
Summary of the method: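 Cat flea contact assay: compound applied in acetone to the base of four flasks at 1.26 µg/cm², held at 25 ± 1 °C and 75 ± 5% humidity. Dead fleas counted at 8 h, and pooled counts converted to percent mortality.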

Ctenocephalides felis [3] = test: Parasiticidal activity against Ctenocephalides felis

| Compound | LD99 (Haemonchus contortus) [µM] | Activity (Ctenocephalides felis [1]) [%] | Activity (Ctenocephalides felis [2]) [%] | LC50 (Ctenocephalides felis [3]) [ug/sq.cm] |
| --- | --- | --- | --- | --- |
| N#C/C(=C\c1cc(Br)c[nH]1)c1ccc(F)cc1 | 17 | 15 | – | – |
| N#C/C(=C\c1ccc[nH]1)c1cccc(Br)c1 | 3.4 | 24 | – | – |
| CC(C)=CCn1cccc1/C=C(\C#N)c1ccc(Cl)cc1 | >51 | 0 | – | – |
| COc1ccc(/C(C#N)=C/c2ccc[nH]2)cc1 | 6.7 | 31 | – | – |
| N#C/C(=C\c1ccc[nH]1)c1cccc(Oc2ccccc2)c1 | 11 | 10 | – | – |
| Cn1cccc1/C=C(\C#N)c1ccc(Cl)cc1 | 7.8 | – | 13 | – |
| N#C/C(=C\c1ccc[nH]1)c1ccccc1C(F)(F)F | – | 14 | – | – |
| N#C/C(=C\c1ccc[nH]1)c1ccc(C(F)(F)F)cc1 | 3.1 | 20 | – | – |
| N#C/C(=C\c1ccc[nH]1)c1ccccc1F | 12 | 92 | – | 0.59 |
| COc1ccccc1/C(C#N)=C/c1ccc[nH]1 | – | 9 | – | – |
| Cc1ccc(/C(C#N)=C/c2ccc[nH]2)c(C)c1 | – | 44 | – | – |
| N#C/C(=C\c1ccc[nH]1)c1ccc(-c2ccccc2)cc1 | 28 | 46 | – | – |
| N#C/C(=C\c1ccc[nH]1)c1ccc(I)cc1 | 2.2 | 14 | – | – |
| N#C/C(=C\c1cc(Br)c[nH]1)c1ccc(Cl)c(Cl)c1 | 7.3 | 19 | – | – |
| N#C/C(=C\c1ccc[nH]1)c1c(F)cccc1Cl | >61 | 7 | – | – |
| N#C/C(=C\c1ccc[nH]1)c1cc(C(F)(F)F)cc(C(F)(F)F)c1 | >45 | 27 | – | – |

| Compound | LD99 (Haemonchus contortus) [µM] | Activity (Ctenocephalides felis [1]) [%] | Activity (Ctenocephalides felis [2]) [%] | LC50 (Ctenocephalides felis [3]) [ug/sq.cm] |
| --- | --- | --- | --- | --- |
| N#C/C(=C\c1ccc[nH]1)c1ccc(F)c(Cl)c1 | 5.1 | 5 | – | – |
| CN(C)C(=S)n1cccc1/C=C(\C#N)c1ccc(Cl)cc1 | 32 | 19 | – | – |
| CCC(=O)n1cccc1/C=C(\C#N)c1ccc(Cl)cc1 | 1.3 | 12 | – | – |
| N#C/C(=C\c1ccc[nH]1)c1ccc(Cl)cc1 | 1.8 | – | 95 | 0.17 |
| CC(C)(C)OC(=O)n1cccc1/C=C(\C#N)c1ccc(Cl)cc1 | 11 | 9 | – | – |
| CC(C)c1ccc(/C(C#N)=C/c2ccc[nH]2)cc1 | – | 100 | – | 1.32 |
| IVERMECTIN | 0.0057 | – | – | – |
| N#C/C(=C\c1cc(Br)c[nH]1)c1ccc(C(F)(F)F)cc1 | >44 | 15 | – | – |
| N#C/C(=C\c1ccc[nH]1)c1ccc(F)cc1 | 2 | 78 | – | 0.3 |
| N#C/C(=C\c1cccn1Cc1ccccc1)c1ccc(Cl)cc1 | 44 | 3 | – | – |
| N#C/C(=C\c1ccc[nH]1)c1cccc(F)c1 | 8 | 78 | – | 0.78 |
| N#C/C(=C\c1ccc[nH]1)c1ccccc1-c1ccccc1 | – | 2 | – | – |
| N#C/C(=C\c1cc(Cl)c(Cl)[nH]1)c1ccc(Cl)cc1 | 10 | 15 | – | – |
| N#C/C(=C\c1cccn1C(=O)c1ccccc1)c1ccc(Cl)cc1 | 3.8 | 6 | – | – |
| Cc1ccc(S(=O)(=O)n2cccc2/C=C(\C#N)c2ccc(Cl)cc2)cc1 | 31 | 0 | – | – |
